# Measurements: article PMC6001651 (International Journal of Biological Sciences, 2018)
# Where no end group is shown, it is not given here.
# What was measured:
# [1] = system: methicillin-resistant S. aureus (MRSA; ATCC 12493); assay: Antimicrobial assay; format: cell-based
# In short: (§1)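 Each organism was grown in Mueller-Hinton broth, and 10^5 CFU/mL were exposed to test compound at 1–512 μM in two-fold dilutions. Plates were incubated at 37 °C in humidified air for 16–24 h. For MBC, 20 µL from each well was plated on Mueller-Hinton agar. MBC was the lowest concentration giving no colonies.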
# [2] = system: five diverse human cancer cell lines; assay: MTT anti-cancer assay, summary over five cancer cell lines; format: cell-based; details: read-out: IC50s over the cancer cell lines
# In short: (§2)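 Cells were seeded at 5000/well, grown 24 h at 37 °C in 5% CO2, then serum-starved for 6 h. Test compound at ten-fold concentrations from 10^-4 to 10^-9 M in serum-free medium was added for 24 h. MTT (5 mg/ml solution) was added for 4–6 h, formazan was dissolved in DMSO and OD was read at 550 nm. IC50 came from normalised curves; three independent experiments, mean ± s.d.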
# P. aeruginosa biofilm = format: cell-based
# Circular dichroism = format: physicochemical; details: 100 µM peptide, 20 °C
# In short: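 Test compound at 100 µM was dissolved in 10 mM ammonium acetate or in 50% TFE (v/v in 10 mM ammonium acetate) and read in a 1-mm cuvette. Spectra covered 190–260 nm at 20 °C, with three accumulations, 200 nm/min scan speed, 1 nm bandwidth and 0.5 nm data pitch. % α-helix was estimated by K2D on DichroWeb.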
# [3] = system: P. aeruginosa (ATCC 27853); assay: Antimicrobial assay; format: cell-based
# In short: as §1
# melanocyte MDA-MB-435S = assay: MTT anti-cancer assay; format: cell-based, human; details: MBD-MB-435S, 24 h
# In short: as §2
# [4] = system: human glioblastoma astrocytoma U251MG; assay: MTT anti-cancer assay; format: cell-based; details: U251-MG, 24 h
# In short: as §2
# [5] = system: human prostate carcinoma PC-3; assay: MTT anti-cancer assay; format: cell-based; details: PC-3, 24 h
# In short: as §2
# Stability in serum = format: in vitro ADME; details: 10% FBS in RPMI-1640, 37 °C
# In short: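 Test compound at 50 μM was incubated in RPMI-1640 with 10% FBS at 37 °C for 24 h. Every 4 h, an aliquot was mixed with two volumes of 96% ethanol, held at 4 °C for 15 min and spun at 18,000× g for 2 min. Supernatants were analysed by RP-HPLC and MALDI-TOF. % remaining was the peak area relative to a serum-free stock; three independent experiments, mean ± s.d.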
# E. faecalis (NCTC 12697) = assay: Antimicrobial assay; format: cell-based
# In short: as §1
# S. aureus (NCTC 10788) = assay: Antimicrobial assay; format: cell-based
# In short: as §1
# Haemolysis assay = format: cell-based; details: horse erythrocytes, 2% suspension
# In short: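 A 2% horse erythrocyte suspension in PBS was incubated with test compound at 1–512 μM for 2 h at 37 °C, with PBS and 1% Triton X-100 as controls. After centrifugation at 900× g for 5 min, supernatant absorbance was read at 550 nm. HC50 was calculated from normalised curves.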
# [6] = system: all the microorganisms that we examined; assay: Antimicrobial assays, summary over all microorganisms examined; format: cell-based
# In short: as §1
# [7] = system: normal human microvessel endothelial cells HMEC-1; assay: MTT assay on normal cells; format: cell-based
# In short: as §2
# [8] = system: non-small cell lung cancer H157; assay: MTT anti-cancer assay; format: cell-based, human; details: H157, 24 h
# In short: as §2
# C. albicans (NCTC 1467) = assay: Antimicrobial assay; format: cell-based
# In short: as §1
# [9] = system: biofilm formation by S. aureus and P. aeruginosa; format: cell-based
# E. coli (NCTC 10418) = assay: Antimicrobial assay; format: cell-based
# In short: as §1
# S. aureus biofilm = format: cell-based
# [10] = system: human breast cancer MCF-7; assay: MTT anti-cancer assay; format: cell-based; details: MCF-7, 24 h
# In short: as §2
substance,measurement,setting,value
RKKRRQRRRLNLKALLAVAKKIL-NH2 [tMP-C],MBC,[1],8 µM
same,MIC,[1],4 µM
same,IC50,[2],< 4 µM
same,MBIC,P. aeruginosa biofilm; P. aeruginosa biofilm formation,8 µM
same,MBEC,P. aeruginosa biofilm; P. aeruginosa existing biofilm,128 µM
same,% α-helix 10 mM NH4AC,Circular dichroism; 10 mM NH4AC buffer,9%
same,% α-helix 50% TFE (v/v),Circular dichroism; 50% TFE in 10 mM NH4AC,28%
same,MBC,[3],4 µM
same,MIC,[3],4 µM
same,IC50,melanocyte MDA-MB-435S,3.86 µM
same,IC50,[4],3.36 µM
same,IC50,[5],3.86 µM
same,serum stability (in words),Stability in serum,poor serum stability
same,MBC,E. faecalis (NCTC 12697),16 µM
same,MIC,E. faecalis (NCTC 12697),8 µM
same,MBC,S. aureus (NCTC 10788),4 µM
same,MIC,S. aureus (NCTC 10788),4 µM
same,HC50 at 2 h,Haemolysis assay,77.9 µM
same,MIC and MBC values,[6],at most 16 µM
same,inhibitory effect,"[7]; HMEC-1, concentration of 10 µM",60%
same,IC50,"[7]; HMEC-1 normal cells, 24 h, MTT",9.18 µM
same,IC50,[8],2.79 µM
same,MBC,C. albicans (NCTC 1467),2 µM
same,MIC,C. albicans (NCTC 1467),2 µM
same,maximum MBIC,[9],32 µM
same,MBC,E. coli (NCTC 10418),2 µM
same,MIC,E. coli (NCTC 10418),2 µM
same,MBIC,S. aureus biofilm; S. aureus biofilm formation,32 µM
same,MBEC,S. aureus biofilm; S. aureus existing biofilm,256 µM
same,IC50,[10],3.7 µM
